What was measured:
Rattus norvegicus [1] = assay: Antiparkinsonian activity in 6-hydroxydopamine lesioned Wistar rat assessed as number of rotation per 10 mins at 21.86 mg/kg, po; type: functional
Rattus norvegicus [2] = assay: Antiparkinsonian activity in 6-hydroxydopamine lesioned Wistar rat assessed as area under curve measured as number of rotation per 10 mins at 21.86 mg/kg, po; type: functional
In short: (§1)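 Male Wistar rats were given desipramine (25 mg/kg ip) and then a unilateral 6-OHDA injection (8 µg free base) into the left medial forebrain bundle. Lesions were confirmed ≥2 weeks later by apomorphine (0.5 mg/kg sc), accepting rats with >6 turns/min. Rats (n=4–8) received benserazide 10 mg/kg and 30 min basal recording, then drug at 63.4 µmol/kg ip or po in saline. Contraversive rotations were counted per 10 min over 240 min. AUC was calculated and expressed as % of the L-dopa effect.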

Rattus norvegicus [3] = assay: Antiparkinsonian activity in 6-hydroxydopamine lesioned Wistar rat assessed as duration of rotation per 10 mins at 21.86 mg/kg, po; type: functional
In short: (§2)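 The 6-OHDA-lesioned male Wistar rats were apomorphine-screened (>6 turns/min) and given benserazide 10 mg/kg, then a saline-vehicle dose of 63.4 µmol/kg ip or po (n=4–8). Rotations were counted per 10 min for 4 h. Duration of activity was the time turning >10 turns per 10 min, expressed as % of the L-dopa effect.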

Rattus norvegicus [4] = assay: Antiparkinsonian activity in 6-hydroxydopamine lesioned Wistar rat assessed as number of rotation per 10 mins at 20.97 mg/kg, po; type: functional
In short: (§3)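 Rotometer assay in unilaterally 6-OHDA-lesioned male Wistar rats (apomorphine-confirmed, >6 turns/min). Benserazide 10 mg/kg was given, followed by compound at 63.4 µmol/kg ip or po in saline (n=4–8 per treatment). Rotations were recorded per 10 min for 240 min. Peak (maximum) rotations per 10 min were taken and expressed relative to L-dopa.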

Rattus norvegicus [5] = assay: Antiparkinsonian activity in 6-hydroxydopamine lesioned Wistar rat assessed as area under curve measured as number of rotation per 10 mins at 20.97 mg/kg, po; type: functional; in short: as §1
Rattus norvegicus [6] = assay: Antiparkinsonian activity in 6-hydroxydopamine lesioned Wistar rat assessed as duration of rotation per 10 mins at 20.97 mg/kg, po; type: functional; in short: as §2
Rattus norvegicus [7] = assay: Antiparkinsonian activity in 6-hydroxydopamine lesioned Wistar rat assessed as number of rotation per 10 mins at 21.81 mg/kg, po; type: functional
Rattus norvegicus [8] = assay: Antiparkinsonian activity in 6-hydroxydopamine lesioned Wistar rat assessed as area under curve measured as number of rotation per 10 mins at 21.81 mg/kg, po; type: functional; in short: as §1
Rattus norvegicus [9] = assay: Antiparkinsonian activity in 6-hydroxydopamine lesioned Wistar rat assessed as duration of rotation per 10 mins at 21.81 mg/kg, po; type: functional; in short: as §2
Rattus norvegicus [10] = assay: Cmax in Wistar rat at 25.4 mg/kg, po assessed as L-dopa level; type: ADME, organism-based; parameters: dose 25.4 mg/kg, route oral; settings: in vivo
In short: (§4)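 Naïve male Wistar rats (250–500 g), fasted overnight, dosed orally in 0.9% saline with benserazide (10 mg/kg) at dose equivalent to 12.5 mg/kg L-dopa. Heparinised tail-vein blood at various times; plasma extracted with 20% TFA in 10 mM metabisulphite with warfarin internal standard; L-dopa quantified by LC-MS/MS (positive ESI) against plasma standard curve 0.39–50 µM.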

Rattus norvegicus [11] = assay: Apparent half life in Wistar rat at 25.4 mg/kg, po assessed as L-dopa level; type: ADME, organism-based; parameters: dose 25.4 mg/kg, route oral; settings: in vivo; in short: as §4
Rattus norvegicus [12] = assay: AUC (0 to 4 hrs) in Wistar rat at 25.4 mg/kg, po assessed as L-dopa level; type: ADME, organism-based, Plasma; parameters: time < 4 hr, dose 25.4 mg/kg, route oral; settings: in vivo
In short: (§5)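 Naïve male Wistar rats (250–500 g), fasted overnight, dosed with compound in 0.9% saline together with benserazide (10 mg/kg), at a dose molar-equivalent to 12.5 mg/kg L-dopa. Heparinised tail-vein blood was sampled at intervals and the plasma stored at −80 °C. L-dopa was extracted with 20% TFA/10 mM metabisulphite plus warfarin internal standard and quantified by LC-MS/MS (positive ESI) against plasma standard curves.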

Rattus norvegicus [13] = assay: Antiparkinsonian activity in 6-hydroxydopamine lesioned Wistar rat assessed as number of rotation per 10 mins at 20.1 mg/kg, ip; type: functional; settings: route intraperitoneal; in short: as §3
Rattus norvegicus [14] = assay: Antiparkinsonian activity in 6-hydroxydopamine lesioned Wistar rat assessed as number of rotation per 10 mins at 20.1 mg/kg, po; type: functional; in short: as §3
Rattus norvegicus [15] = assay: Antiparkinsonian activity in 6-hydroxydopamine lesioned Wistar rat assessed as area under curve measured as number of rotation per 10 mins at 20.1 mg/kg, po; type: functional; in short: as §1
Rattus norvegicus [16] = assay: Antiparkinsonian activity in 6-hydroxydopamine lesioned Wistar rat assessed as area under curve measured as number of rotation per 10 mins at 20.1 mg/kg, ip; type: functional; settings: route intraperitoneal; in short: as §1
Rattus norvegicus [17] = assay: Antiparkinsonian activity in 6-hydroxydopamine lesioned Wistar rat assessed as duration of rotation per 10 mins at 20.1 mg/kg, po; type: functional; in short: as §2
Rattus norvegicus [18] = assay: Antiparkinsonian activity in 6-hydroxydopamine lesioned Wistar rat assessed as duration of rotation per 10 mins at 20.1 mg/kg, ip; type: functional; settings: route intraperitoneal; in short: as §2
Rattus norvegicus [19] = assay: Cmax in Wistar rat at 20.1 mg/kg, po assessed as L-dopa level; type: ADME, organism-based; parameters: dose 20.1 mg/kg, route oral; settings: in vivo; in short: as §4
Rattus norvegicus [20] = assay: Apparent half life in Wistar rat at 20.1 mg/kg, po assessed as L-dopa level; type: ADME, organism-based; parameters: dose 20.1 mg/kg, route oral; settings: in vivo; in short: as §4
Rattus norvegicus [21] = assay: AUC (0 to 4 hrs) in Wistar rat at 20.1 mg/kg, po assessed as L-dopa level; type: ADME, organism-based, Plasma; parameters: time < 4 hr, dose 20.1 mg/kg, route oral; settings: in vivo; in short: as §5
Rattus norvegicus [22] = assay: Cmax in Wistar rat at 42.5 mg/kg, po assessed as L-dopa level; type: ADME, organism-based; parameters: dose 42.5 mg/kg, route oral; settings: in vivo; in short: as §4
Rattus norvegicus [23] = assay: Apparent half life in Wistar rat at 42.5 mg/kg, po assessed as L-dopa level; type: ADME, organism-based; parameters: dose 42.5 mg/kg, route oral; settings: in vivo; in short: as §4
Rattus norvegicus [24] = assay: AUC (0 to 4 hrs) in Wistar rat at 42.5 mg/kg, po assessed as L-dopa level; type: ADME, organism-based, Plasma; parameters: time < 4 hr, dose 42.5 mg/kg, route oral; settings: in vivo; in short: as §5

Molecule `CCNC(=O)[C@@H](N)Cc1ccc(OC(C)=O)c(OC(C)=O)c1.Cl` has an Activity (Rattus norvegicus [1]) of 6, an Activity (Rattus norvegicus [2]) of 20 and a Time (Rattus norvegicus [3]) of 3 min.
Work on `CNC(=O)[C@@H](N)Cc1ccc(OC(C)=O)c(OC(C)=O)c1.Cl` yielded an Activity (Rattus norvegicus [4]) of 1, an Activity (Rattus norvegicus [5]) of 26 and a Time (Rattus norvegicus [6]) of 0 min.
For `CC(=O)Oc1ccc(C[C@H](N)C(=O)N(C)C)cc1OC(C)=O.Cl`, the Activity (Rattus norvegicus [7]) was 1, the Activity (Rattus norvegicus [8]) was 26 and the Time (Rattus norvegicus [9]) was 0 min.
`CC(C)CC(=O)Oc1ccc(C[C@H](N)C(N)=O)cc1OC(=O)CC(C)C.Cl` was tested, and the Cmax (Rattus norvegicus [10]) was 860 ng/mL, the t1/2 (Rattus norvegicus [11]) was 1.3 h and the AUC (Rattus norvegicus [12]) was 98 µg·min/mL.
With `CC(=O)Oc1ccc(C[C@H](N)C(N)=O)cc1OC(C)=O.Cl` the Activity (Rattus norvegicus [13]) was 69, the Activity (Rattus norvegicus [14]) was 107 and the Activity (Rattus norvegicus [15]) was 1085. For the same molecule, the Activity (Rattus norvegicus [16]) was 838, the Time (Rattus norvegicus [17]) was 147 min and the Time (Rattus norvegicus [18]) was 140 min. The Cmax (Rattus norvegicus [19]) was 1746 ng/mL, the t1/2 (Rattus norvegicus [20]) was 1.62 h and the AUC (Rattus norvegicus [21]) was 245 µg·min/mL.
`CC(C)(C)C(=O)Oc1ccc(C[C@H](N)C(N)=O)cc1OC(=O)C(C)(C)C.Cl` gave a Cmax (Rattus norvegicus [22]) of 415 ng/mL, a t1/2 (Rattus norvegicus [23]) of 0.85 h and an AUC (Rattus norvegicus [24]) of 44 µg·min/mL.
